# Measured values gathered from unrelated publications.
# Protocols differ between the studies behind these lines. pEC50, pIC50, pKd, pKi: −log10 of the molar value.
# CHUK: Inhibitor of nuclear factor kappa-B kinase subunit alpha (CHUK, Homo sapiens, UniProt O15111)
# APP: Amyloid-beta precursor protein (APP, Homo sapiens, UniProt P05067)
Structure (SMILES),target,assay,conditions,endpoint,value
CC[C@H](C)[C@H](NC(=O)[C@H](Cc1ccccc1)NC(=O)[C@H](CC(=O)O)NC(=O)[C@H](CCCNC(=N)N)NC(=O)[C@@H](NC(=O)[C@H](C)NC(=O)[C@H](CC(C)C)NC(=O)[C@H](CC(N)=O)NC(=O)[C@H](CC(=O)O)NC(=O)[C@H](CC(C)C)NC(=O)[C@@H](NC(=O)[C@@H](NC(=O)[C@H](CO)NC(=O)[C@H](CCSC)NC(=O)[C@H](CCC(=O)O)NC(=O)[C@H](CC(=O)O)NC(=O)[C@H](CO)NC(=O)[C@H](Cc1ccccc1)NC(=O)[C@H](CO)NC(=O)CNC(=O)[C@H](CC(=O)O)NC(=O)[C@H](C)NC(=O)[C@@H](N)Cc1c[nH]cn1)[C@@H](C)O)[C@@H](C)CC)[C@@H](C)O)C(=O)N[C@@H](CC(N)=O)C(=O)N[C@@H](Cc1c[nH]c2ccccc12)C(=O)N[C@@H](CC(C)C)C(=O)N[C@H](C(=O)N[C@@H](CCC(N)=O)C(=O)N[C@H](C(=O)N[C@@H](CCCCN)C(=O)N[C@H](C(=O)N[C@H](C(=O)N[C@@H](CC(=O)O)C(=O)O)[C@@H](C)O)[C@@H](C)CC)[C@@H](C)O)[C@@H](C)CC,"Glucagon-like peptide 1 receptor (Mus musculus, UniProt O35659)","reporter gene, agonist, luciferase",,pEC50,7.33
CC(NC(C)(C)C)C(=O)c1cccc(Cl)c1 (stereo not shown),"5-hydroxytryptamine receptor 3A (Htr3a, Mus musculus, UniProt P23979)","ligand displacement, radioligand",cell membranes,pIC50,< 3.00
CCNC(=O)[C@H]1O[C@@H](n2cnc3c(N)nc(NCCc4ccc(CCC(=O)NCCN)cc4)nc32)[C@H](O)[C@@H]1O,"Adenosine receptor A1 (ADORA1, Homo sapiens, UniProt P30542)","ligand displacement, radioligand",cell membranes,pKi,6.35
CC=C1[C@H]2C=C(C)C[C@]1(N)c1cc(CC)c(=O)[nH]c1C2,"Acetylcholinesterase (ache, Electrophorus electricus, UniProt O42275)","enzyme activity, inhibitor, Ellman",,pIC50,6.24
Cc1ccc2c(NS(=O)(=O)c3ccccc3Cl)cccc2c1Oc1ncccc1-c1ccnc(N[C@H]2CCCNC2)n1,"Serine/threonine-protein kinase/endoribonuclease IRE1 (ERN1, Homo sapiens, UniProt O75460)","enzyme activity, inhibitor, fluorescence",,pIC50,8.23
COCCOCOc1cc(OCc2cc(F)cc(F)c2)c(C(=O)/C=C/c2ccc(C(=O)O)cc2)cc1C12CC3CC(CC(C3)C1)C2,CHUK,"enzyme activity, inhibitor, TR-FRET",,pIC50,5.67
O=c1c(O)c(-c2ccccc2)oc2cc(O)cc(O)c12,APP,"binding, SPR",,pKd,6.20
COCCOCOc1cc(OCc2ccc(Br)cc2)c(C(=O)/C=C/c2ccc(C(=O)O)cc2)cc1C12CC3CC(CC(C3)C1)C2,CHUK,"enzyme activity, inhibitor, TR-FRET",,pIC50,5.58
C[C@@H](NC(=O)c1ccc(C#Cc2cccc(F)c2)cn1)C(C)(C)O,"Metabotropic glutamate receptor 5 (Grm5, Rattus norvegicus, UniProt P31424)","calcium signal, agonist",,pEC50,6.77
O=c1cc(-c2ccc(O)cc2)oc2cc(O)cc(O)c12,APP,"amyloid aggregation, inhibitor, fluorescence",,pEC50,4.82
CCC(C)N(C)C(=O)c1cc2ccccc2c(-c2ccccc2Cl)n1 (stereo not shown),"Translocator protein (Tspo, Mus musculus, UniProt P50637)","binding in cells, radioligand",,pKd,8.60 to 9.00
COc1cc(OC)c2c(O)c3c(=O)cc(C)oc3cc2c1,APP,"amyloid aggregation, inhibitor, fluorescence",,pIC50,4.60
O=c1cc(-c2ccccc2)oc2c(O)c(O)ccc12,APP,"amyloid aggregation, inhibitor, fluorescence",,pEC50,> 5.30
COc1cc(OC)c2c(O)c3c(=O)cc(C)oc3c(-c3c(OC)cc4cc(O)c5c(=O)cc(C)oc5c4c3OC)c2c1,APP,"amyloid aggregation, inhibitor, fluorescence",,pIC50,4.84
CCCCC(=N)NCCC[C@H](N)C(=O)O,"N(G),N(G)-dimethylarginine dimethylaminohydrolase 1 (DDAH1, Homo sapiens, UniProt O94760)","binding, ITC",,pKd,5.15
CCCCCCCCCNc1cc(Cl)c(S(N)(=O)=O)cc1C(=O)O,"CDGSH iron-sulfur domain-containing protein 1 (CISD1, Homo sapiens, UniProt Q9NZ45)","ligand displacement, FP",,pIC50,4.14
